These results are taken from ChEMBL document CHEMBL2331371, “Natural products inspired synthesis of neuroprotective agents against H₂O₂-induced cell death” (Bioorg Med Chem Lett, 2013).

Assay [1] relates to PC-12. The assay is described as follows: Inhibition of H2O2-induced decrease in Na+/K+ ATPase activity in rat PC12 cells assessed as increase in inorganic phosphate liberation using ATP as substrate at 50 uM after 1 hr by colorimetric analysis in presence H2O2. Format: cell-based. The method in brief:
(§1)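 Adherent PC12 cells exposed 1 h to 50 µM compound, either alone or together with 100 µM H2O2, then harvested. ATPase assayed in two parallel runs, total and ouabain-insensitive. Inorganic phosphate formed in 30 min quantified colorimetrically; Na+/K+-ATPase activity taken as the difference without versus with ouabain. Triplicate experiments; means ± SEM, Student t-test.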

Assay [2] concerns PC-12. Kind of assay: Effect on Na+/K+ ATPase activity in rat PC12 cells assessed as inorganic phosphate liberation using ATP as substrate at 50 uM after 1 hr by colorimetric analysis. Format: cell-based. The method in brief:
as §1

For assay [3], the system named is PC-12. Kind of assay: Neuroprotective activity against H2O2-induced oxidative stress in rat PC12 cells assessed as increase in cell viability treated for 6 hrs prior to H2O2 addition measured after 18 hrs by Synergy Hybrid H1 reader analysis. The format is functional, cell-based. The method in brief: (§2)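 PC12 cells pretreated 6 h with compound at 0.1, 1, 10, 50, 100 or 150 µM, then challenged with 100 µM H2O2 for a further 18 h. Untreated cells served as 100% survival. Cells harvested for viability assay. Triplicates with three separate culture batches; means ± SEM, Student t-test, p<0.05.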

Assay [4] deals with PC-12. The assay is described as follows: Neuroprotective activity against H2O2-induced oxidative stress in rat PC12 cells assessed as increase in cell viability at 0.1 to 150 uM treated for 6 hrs prior to H2O2 addition measured after 18 hrs by Synergy Hybrid H1 reader analysis. Format: functional, cell-based. An outline of the steps: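 PC12 cells pretreated 6 h with test agent (0.1, 1, 10, 50, 100, 150 µM), then 100 µM H₂O₂ added for a further 18 h. Untreated cells set as 100% survival; H₂O₂-only cells as injury control. Cells then harvested for viability assay. Triplicate runs over three separate culture batches; means ± SEM, Student t-test, p < 0.05.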

In assay [5] the test system is PC-12. The assay is described as follows: Neuroprotective activity against H2O2-induced oxidative stress in rat PC12 cells assessed as increase in cell viability at 0.1 to 10 uM treated for 6 hrs prior to H2O2 addition measured after 18 hrs by Synergy Hybrid H1 reader analysis. The format is functional, cell-based. The method in brief: as §2

The source made the active and inactive calls. The rule behind the calls is not given here.

In the case of `C[C@]12CCCC[C@@]1(O)OC(=O)C=C2c1ccoc1`, the inhibition entry with PC-12 [1] was “Active”. The outcome in the assay with PC-12 [2] was inactive. Moreover, in the assay with PC-12 [3], the Activity entry is “Dose-dependent effect”.
For the compound `C[C@]12CCCC[C@@]1(O)C(=O)CC2c1ccoc1` (single isomer, unassigned), the outcome with PC-12 [2] was inactive. Moreover, the result with PC-12 [4] was Active.
With `C[C@]12CCCC[C@@]1(O)C(=O)C=C2c1ccoc1`, in the assay on PC-12 [2], the result was inactive. Moreover, in the assay on PC-12 [3], the Activity result was “Dose-dependent effect”. Also, the outcome in the assay with PC-12 [5] was Active.
Take `C[C@]12CCCC[C@@]1(O)C(=O)C=C2c1ccco1`: the inhibition entry in the assay on PC-12 [1] was “Active”. In addition, the outcome with PC-12 [2] was inactive. For the same compound, the result in the assay with PC-12 [4] was Active.
For the compound `C[C@]12CCCC[C@H]1C(=O)C=C2c1ccoc1`, the inhibition entry with PC-12 [1] was “Active”. For the same compound, in the assay with PC-12 [2], the outcome was inactive. For the same compound, the Activity result in the assay on PC-12 [3] was “Dose-dependent effect”. Also, in the assay with PC-12 [5], the outcome was Active.
Consider `C[C@]12CCCC[C@@]1(O)C(=O)C[C@H]2c1ccco1`, for which, in the assay with PC-12 [1], the inhibition result is “Active”. The result in the assay with PC-12 [2] was inactive. In addition, the Activity entry in the assay on PC-12 [3] is “Dose-dependent effect”.
